Tb MetRS inh = T. brucei MetRS inhibitors, primary screen, biochemical, luminescence; methionyl-tRNA synthetase (Trypanosoma brucei brucei); purified T. brucei MetRS, ATP depletion, Kinase-Glo luminescence; inhibition, % at 11.9 µM; 360,000 tested, 0.4% active;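 active means inhibition above a per-plate cutoff of the control wells' mean inhibition plus 3 SD, cut at about 5.5% in these data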
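Measured by: Kinase-Glo luciferase luminescence reporting remaining unconsumed ATP. Material: purified T. brucei MetRS enzyme. Doses: 11.9 µM compound single dose, 0.9% DMSO. Medium: HEPES buffer containing pyrophosphatase, BSA, spermine, DTT. Times: 15 min preincubation, 2 h reaction, all 25 °C. Reagent: methionine, ATP and bulk E. coli tRNA.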
p47phox inh = p47phox/p22phox peptide binding inhibitors, primary screen, biochemical, uHTS, NADPH oxidase regulatory subunit; fluorescence polarization, 2 h; inhibition, % at 24.7 µM; 220,000 tested, 0.53% active; AID 1274, 2008
eIF4E-4G inh = eIF4E–eIF4G protein interaction inhibitors, primary screen, biochemical, uHTS, TR-FRET, eIF4GI fragment; TR-FRET eIF4E-eIF4GI(517-606) binding, 2 h; inhibition, % at 21.7 µM; 220,000 tested, 0.37% active; AID 782, 2007
SUMO HTRF inh = inhibitors of in vitro SUMOylation cascade, primary screen, biochemical, HTRF, uHTS. SUMO-conjugating enzyme UBC9 (Homo sapiens), P63279. HTRF SUMOylation assay, SAE1/SAE2 + UBC9. inhibition, % at 35 µM. 290,000 tested, 0.36% active; in the data active means inhibition above about 50%, passing the limit was not always enough
Target sequence (P63279 whole entry, looked up): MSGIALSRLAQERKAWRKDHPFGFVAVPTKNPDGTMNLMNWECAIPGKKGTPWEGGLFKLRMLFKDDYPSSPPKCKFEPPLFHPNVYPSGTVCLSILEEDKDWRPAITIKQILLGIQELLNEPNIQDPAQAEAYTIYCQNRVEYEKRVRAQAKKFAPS
14-3-3 Bad inh = inhibitors of 14-3-3 zeta/Bad binding, primary screen, biochemical, TR-FRET, bovine 14-3-3 zeta. TR-FRET 14-3-3zeta/Dy647-pBad peptide displacement, 1 h. inhibition, % at 21.7 µM. 220,000 tested, 0.71% active;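 active means inhibition above about 70%, limit read from the data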
Target sequence (P63103 whole entry, looked up): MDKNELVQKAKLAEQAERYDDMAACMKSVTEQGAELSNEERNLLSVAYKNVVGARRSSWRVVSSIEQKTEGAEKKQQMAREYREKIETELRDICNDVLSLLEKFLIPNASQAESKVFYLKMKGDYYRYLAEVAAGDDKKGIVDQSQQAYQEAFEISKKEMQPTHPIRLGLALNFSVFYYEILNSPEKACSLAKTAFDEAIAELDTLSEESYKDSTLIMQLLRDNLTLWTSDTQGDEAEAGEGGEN
p97 inhibitor = inhibitors of human p97 ATPase, primary screen, biochemical | AID 1481, 2009 | inhibition, % at 8 µM | Transitional endoplasmic reticulum ATPase (Homo sapiens), P55072 | recombinant p97 ATPase, Kinase-Glo ATP luminescence, 3 h | 220,000 tested, 0.42% active; in the data active means inhibition above about 15%
Each line names hits and unclear results; the compound was inactive in the other large screens; [ ] = dose if it differs, or a comment. An excerpt weighted towards active compounds, which were near 1.6% of everything screened.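 How the source made its calls, unless noted: active means inhibition above about 30% (limit read from the data); inactive means the rest.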

O=C(CC1C(=O)NCCN1Cc1c(F)cccc1Cl)NCc1ccccc1 (centres undefined)	none
Cc1ccc(NC(=S)Nc2cccc3cnccc23)cc1	SUMO HTRF inh 100
CCCc1nn2c(=O)c(C(c3ccc(C)cc3)c3c(O)nc4sc(CCC)nn4c3=O)c(O)nc2s1	p47phox inh 149
CCNC(=S)N1CCn2cccc2C1c1ccc(F)cc1 (centres undefined)	p47phox inh 40
CC(=O)Nc1ccc(NC(=O)Cn2c(-c3ccc(F)cc3)cnc2SCC(=O)Nc2c(C)cccc2C)cc1	SUMO HTRF inh 51
O=C(COc1ccc([N+](=O)[O-])cc1)Nc1ccc(C(=O)Nc2ccccc2C(=O)O)cc1	p47phox inh 48
Cc1ccc(C(C[N+](=O)[O-])c2c(C)[nH]n(-c3ccccc3)c2=O)cc1 (centres undefined)	SUMO HTRF inh 71
CCOC(=O)c1cc(-c2cccc([N+](=O)[O-])c2)n[nH]1	14-3-3 Bad inh 81
CCOc1ccc(NC(c2ccccn2)c2oc(CO)cc(=O)c2O)cc1 (centres undefined)	p47phox inh 47.8
CCn1cc(S(=O)(=O)Nc2cc(F)ccc2C)cn1	14-3-3 Bad inh 92
Cc1[nH]n(-c2ccccc2)c(=O)c1C(c1ccccc1[N+](=O)[O-])C(C#N)C#N (centres undefined)	none (no result: p47phox inh, eIF4E-4G inh, 14-3-3 Bad inh, p97 inhibitor)
CC(C)c1ccc(NC2=NCC(=O)N2Cc2cccs2)cc1	none
CCCCCCCCCC[N+](C)(C)CC/C=C1/c2ccccc2Sc2ccc(Cl)cc21	none (no result: p47phox inh, eIF4E-4G inh, 14-3-3 Bad inh, p97 inhibitor)
COc1ccc(-c2ccc(=O)n(Cc3ccccc3)n2)cc1	none (no result: p47phox inh, eIF4E-4G inh, 14-3-3 Bad inh, p97 inhibitor)
CC(C)N1C(=O)/C(=C/c2nc3ccccc3c(=O)n2-c2ccccc2)c2ccccc21	14-3-3 Bad inh 77
Nc1nc(Cl)cc(N2CCCC2)n1	none
CCN1CCN(Cc2ccc(NC(=O)c3cc(NC(=O)C(=O)c4c[nH]c5ccccc45)cc(OC)c3)cc2C(F)(F)F)CC1	p47phox inh 37 (no result: p97 inhibitor)
CNC(=S)N1CCn2cccc2C1c1cc(OC)c(OC)c(OC)c1 (centres undefined)	none
COc1cccc(NC(=O)C(NCC2CCCCC2)c2ccccc2)c1 (centres undefined)	14-3-3 Bad inh 84[fluorescence artefact?]
Cc1cc(C(=O)OCC(=O)NCc2ccccc2Cl)c(C)o1	14-3-3 Bad inh 72.5
C/C=C(\C)C(=O)N1CC2(CC(c3cccc(NC(=O)CC(c4ccccc4)c4ccccc4)c3)=NO2)C[C@H]1C(N)=O (some centres undefined)	eIF4E-4G inh 88 (no result: Tb MetRS inh, p97 inhibitor)
CN(Cc1ccccc1)c1nc(-c2cccc([N+](=O)[O-])c2)nc2ccccc12	none
CC(=O)Oc1ccc2c(c1)OC(c1ccccc1)CC21CC(C)(C)NC(=S)N1 (centres undefined)	eIF4E-4G inh 39
COCCNC(=O)/C(C#N)=C/c1ccc(OC(=O)c2cccs2)c(OC)c1	p47phox inh 113
CN(C)C(CNC(=S)Nc1ccc(F)cc1)c1cccnc1 (centres undefined)	none
N#C/C(=C\c1ccc2c(c1)OCO2)C(N)=S	none
O=C1CC(N2CCN(Cc3ccc4c(c3)OCO4)CC2)C(=O)N1c1cccc(Cl)c1 (centres undefined)	eIF4E-4G inh 66
Cc1ccc(-n2c(O)c(C=Nc3ccccc3-c3n[nH]c(=S)[nH]c3=O)c3ccccc3c2=O)c(C)c1	SUMO HTRF inh 53
Cc1cccn2cc(-c3ccc(S(=O)(=O)N4CCOCC4)cc3)nc12	SUMO HTRF inh 56
O=C(COC(=O)c1c2c(nc3ccccc13)/C(=C/c1ccco1)CC2)NC1CCCC1	SUMO HTRF inh 71
CCCn1c(/C=N/Nc2nc3ccccc3[nH]2)nc2ccccc21	none
O=C(Nc1nc(-c2cc3ccccc3oc2=O)cs1)c1ccc(Br)o1	14-3-3 Bad inh 79.1[fluorescence artefact?]
CSCCC(C(=O)Nc1c(C)cccc1C)n1c(-c2cc(C)cs2)nc2ccccc21 (centres undefined)	none (no result: p47phox inh, eIF4E-4G inh, SUMO HTRF inh, 14-3-3 Bad inh, p97 inhibitor)
O=C(NCc1ccc2c(c1)OCO2)c1ccc(CSCc2ccc(Cl)cc2)o1	none
COc1ccc(C(=O)C[C@@H]2OC[C@H](Cc3ccccc3)N2S(=O)(=O)c2ccc(C)cc2)cc1OC	none (no result: p47phox inh, eIF4E-4G inh, SUMO HTRF inh, 14-3-3 Bad inh, p97 inhibitor)
CCOC(=O)C1=C[C@@H](c2ccccc2)N(S(=O)(=O)c2ccc(C)cc2)[C@H]1c1ccccc1Cl	none (no result: p47phox inh, eIF4E-4G inh, SUMO HTRF inh, 14-3-3 Bad inh, p97 inhibitor)
CCOc1ccc2c(c1)nc(SCC(=O)c1cccs1)n2C	14-3-3 Bad inh 72.7
O=C(O)c1ccn(Cn2cnc3ccccc32)n1	14-3-3 Bad inh 75.8
Cc1ccc(OCC(=O)Nc2ccc(N3CCCC3)cc2)cc1C	14-3-3 Bad inh 74[fluorescence artefact?]
CCC(C(=O)NCc1ccco1)N(C(=O)CNS(=O)(=O)c1ccccc1)c1ccc(OC)cc1 (centres undefined)	none
CCC(=O)N(Cc1ccc(S(N)(=O)=O)cc1)C1CC(=O)N(c2ccccc2)C1=O (centres undefined)	none
CCOC(=O)Cn1c(=O)c(-c2ccccc2NC)nc2ccccc21	p47phox inh 39
Cc1cc(S(=O)(=O)NCc2ccc(N3CCN(C)CC3)cc2)c(C)s1	none
Cc1ccc(NC(=O)CCSc2nc(C)cc(C)n2)cc1	none
CC(O)CNCCNCc1c(OCc2ccccc2)ccc2ccccc12 (centres undefined)	14-3-3 Bad inh 77
CN(c1ccccc1)S(=O)(=O)c1cccc(NC(=O)C2CC(=O)N(Cc3ccccc3)C2)c1 (centres undefined)	p47phox inh active
COc1ccccc1NC(=O)Nc1nc(C(N)Cc2ccc(Cl)cc2)cs1 (centres undefined)	none (no result: p47phox inh, eIF4E-4G inh, SUMO HTRF inh, 14-3-3 Bad inh, p97 inhibitor)
Cc1cc(C)cc(NC2=NCC(=O)N2Cc2ccccc2)c1	14-3-3 Bad inh 72
CSc1ccc(S(=O)(=O)NCc2ccccc2Cl)cc1	none
Nc1nc(Cl)cc(N2CCC(c3cc(-c4ccc(Cl)cc4Cl)n[nH]3)CC2)n1	Tb MetRS inh 21
CC(OC(=O)C1CCN(c2ccc(C(F)(F)F)cn2)CC1)C(=O)Nc1cccc([N+](=O)[O-])c1 (centres undefined)	none (no result: p47phox inh, eIF4E-4G inh, SUMO HTRF inh, 14-3-3 Bad inh, p97 inhibitor)
Cc1ccc(NC(=O)/C(CN(C)C)=N\O)cc1	14-3-3 Bad inh 93[fluorescence artefact?]
CCCCNS(=O)(=O)c1ccc(OC)c(C)c1	none
O=C(Nc1cccc(S(=O)(=O)N2CCCCC2)c1)C1CC(=O)N(Cc2ccccc2)C1 (centres undefined)	none (no result: p47phox inh, eIF4E-4G inh, SUMO HTRF inh, 14-3-3 Bad inh, p97 inhibitor)
Cc1cccc(-n2c(O)c(C=Nc3ccccc3-c3n[nH]c(=S)[nH]c3=O)c3ccccc3c2=O)n1	eIF4E-4G inh 50
COc1cc(-c2nc(-c3ccc(Br)o3)no2)cc(OC)c1OC	p97 inhibitor 19
Cc1cc(C(=O)OCC(=O)Nc2ccc(S(=O)(=O)N3CCOCC3)cc2)c(C)o1	none
CC1CCCCC1NC(=O)COC(=O)c1c2c(nc3ccccc13)/C(=C/c1ccco1)CC2 (centres undefined)	SUMO HTRF inh 65
OCC[C@H]1C[C@@H](O)[C@H](O)[C@]2(OCc3ccccc32)O1	none (no result: p47phox inh, eIF4E-4G inh, SUMO HTRF inh, 14-3-3 Bad inh, p97 inhibitor)
COc1cc(-c2nnc(-c3cc(OC)c(OC)c(OC)c3)o2)cc(OC)c1OC	none
